Experimental data reported in ChEMBL document CHEMBL1155086, “Synthesis and evaluation of antitubercular activity of glycosyl thio- and sulfonyl acetamide derivatives” (Bioorg Med Chem Lett, 2008).
Values after ≈ are worked out from the molar mass of the structure shown.

What was measured:
[1] = system: Mycobacterium tuberculosis; test: Antitubercular activity against Mycobacterium tuberculosis H37Rv after 4 weeks by agar dilution method; type: functional; settings: 672 h
Method in brief: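 Proportion method on agar: serial twofold dilutions mixed into warm Middlebrook 7H10 agar and set as slants. Each slant surface inoculated with 10⁵ CFU of M. tuberculosis H37Rv in 10 µL, then incubated at 37 °C for 4 weeks. MIC (µg/mL) taken as the lowest concentration giving complete inhibition of colony growth. Rifampicin and isoniazid served as reference drugs.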

[2] = Cytotoxicity against mouse bone marrow derived macrophages; type: cell-based; settings: macrophage
Method in brief: (§1)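 MTS (Mosmann-type) viability assay. 10⁴ cells/well in DME with 10% foetal bovine serum plus antibiotics were pre-incubated 24 h at 37 °C, 5% CO2. Medium was then replaced with serial dilutions of compound, a standard toxic compound or DMSO, and incubated a further 24 h. MTS was added and absorbance read at 490 nm after 2 h. DMSO wells were set as 100% viability.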

[3] = Cytotoxicity against african green monkey Vero C1008 cells; type: cell-based; settings: chlorocebus sabaeus; method in brief: as §1

Compound	MIC [1] [µg/mL]	Activity [2]	Activity [3]
CC(=O)OC[C@H]1O[C@@H](SCC(N)=O)[C@H](OC(C)=O)[C@@H](OC(C)=O)[C@H]1OC(C)=O	1.56 (≈ 3.7 µM)	Non-toxic	Non-toxic
CCCCCCCCCCCCNC(=O)CS(=O)(=O)[C@@H]1O[C@H](COC(C)=O)[C@@H](O[C@@H]2O[C@H](COC(C)=O)[C@H](OC(C)=O)[C@H](OC(C)=O)[C@H]2OC(C)=O)[C@H](OC(C)=O)[C@H]1OC(C)=O	> 12.5	–	–
CC(=O)OC[C@H]1O[C@@H](SCC(=O)NCc2ccccc2)[C@H](OC(C)=O)[C@@H](OC(C)=O)[C@@H]1OC(C)=O	6.25 (≈ 12.2 µM)	–	–
CC(=O)O[C@H]1[C@H](OC(C)=O)[C@H](OC(C)=O)CO[C@H]1S(=O)(=O)CC(N)=O	12.5 (≈ 32.8 µM)	–	–
CC(=O)OC[C@H]1O[C@@H](S(=O)(=O)CC(N)=O)[C@H](OC(C)=O)[C@@H](OC(C)=O)[C@@H]1O[C@@H]1O[C@H](COC(C)=O)[C@@H](OC(C)=O)[C@H](OC(C)=O)[C@H]1OC(C)=O	25 (≈ 33.7 µM)	–	–
CC(=O)OC[C@H]1O[C@@H](S(=O)(=O)CC(N)=O)[C@H](OC(C)=O)[C@@H](OC(C)=O)[C@@H]1OC(C)=O	3.12 (≈ 6.89 µM)	Non-toxic	Non-toxic
CC(=O)OC[C@H]1O[C@@H](SCC(N)=O)[C@H](OC(C)=O)[C@@H](OC(C)=O)[C@@H]1OC(C)=O	3.12 (≈ 7.42 µM)	Non-toxic	Non-toxic
CC(=O)O[C@H]1[C@H](OC(C)=O)[C@H](SCC(N)=O)OC[C@H]1OC(C)=O	> 12.5	–	–
CC(=O)OC[C@H]1O[C@@H](S(=O)(=O)CC(N)=O)[C@H](OC(C)=O)[C@@H](OC(C)=O)[C@H]1OC(C)=O	3.12 (≈ 6.89 µM)	Non-toxic	Non-toxic
CC(=O)O[C@@H]1[C@@H](OC(C)=O)[C@H](OC(C)=O)CO[C@H]1S(=O)(=O)CC(N)=O	12.5 (≈ 32.8 µM)	–	–
CC(=O)OC[C@H]1O[C@@H](SCC(N)=O)[C@@H](OC(C)=O)[C@@H](OC(C)=O)[C@@H]1OC(C)=O	3.12 (≈ 7.42 µM)	Non-toxic	Non-toxic
CC(=O)OC[C@H]1O[C@@H](O[C@H]2[C@H](OC(C)=O)[C@@H](OC(C)=O)[C@H](SCC(N)=O)O[C@@H]2COC(C)=O)[C@H](OC(C)=O)[C@@H](OC(C)=O)[C@H]1OC(C)=O	> 12.5	–	–
CC(=O)O[C@@H]1[C@H](OC(C)=O)[C@H](OC(C)=O)CO[C@H]1SCC(N)=O	12.5 (≈ 35.8 µM)	–	–
CCCCCCCCCCCCNC(=O)CS[C@@H]1OC[C@@H](OC(C)=O)[C@@H](OC(C)=O)[C@@H]1OC(C)=O	3.12 (≈ 6.04 µM)	Non-toxic	Non-toxic
CC(=O)OC[C@H]1O[C@@H](SCC(N)=O)[C@H](OC(C)=O)[C@@H](OC(C)=O)[C@@H]1O[C@@H]1O[C@H](COC(C)=O)[C@@H](OC(C)=O)[C@H](OC(C)=O)[C@H]1OC(C)=O	> 12.5	–	–
CC(=O)OC[C@H]1O[C@@H](SCC(N)=O)[C@H](OC(C)=O)[C@@H](OC(C)=O)[C@@H]1O[C@H]1O[C@H](COC(C)=O)[C@@H](OC(C)=O)[C@H](OC(C)=O)[C@H]1OC(C)=O	> 12.5	–	–

Compound	MIC [1] [µg/mL]	Activity [2]	Activity [3]
CCCCCCCCNC(=O)CS[C@@H]1O[C@H](COC(C)=O)[C@@H](OC(C)=O)[C@H](OC(C)=O)[C@H]1OC(C)=O	> 12.5	–	–
CC(=O)OC[C@H]1O[C@@H](O[C@H]2[C@H](OC(C)=O)[C@@H](OC(C)=O)[C@H](S(=O)(=O)CC(N)=O)O[C@@H]2COC(C)=O)[C@H](OC(C)=O)[C@@H](OC(C)=O)[C@H]1OC(C)=O	3.12 (≈ 4.21 µM)	Non-toxic	Non-toxic
CCCCCCCCNC(=O)CS(=O)(=O)[C@@H]1O[C@H](COC(C)=O)[C@@H](OC(C)=O)[C@H](OC(C)=O)[C@H]1OC(C)=O	> 12.5	–	–
CC(=O)OC[C@H]1O[C@@H](S(=O)(=O)CC(N)=O)[C@H](OC(C)=O)[C@@H](OC(C)=O)[C@@H]1O[C@H]1O[C@H](COC(C)=O)[C@@H](OC(C)=O)[C@H](OC(C)=O)[C@H]1OC(C)=O	25 (≈ 33.7 µM)	–	–
CCCCCCCCNC(=O)CS[C@@H]1OC[C@@H](OC(C)=O)[C@@H](OC(C)=O)[C@@H]1OC(C)=O	> 12.5	–	–
CCCCCCCCCCCCNC(=O)CS(=O)(=O)[C@@H]1OC[C@@H](OC(C)=O)[C@@H](OC(C)=O)[C@@H]1OC(C)=O	> 12.5	–	–
CCCCCCCCNC(=O)CS(=O)(=O)[C@@H]1OC[C@@H](OC(C)=O)[C@@H](OC(C)=O)[C@@H]1OC(C)=O	> 12.5	–	–
CC(=O)OC[C@H]1O[C@@H](S(=O)(=O)CC(N)=O)[C@@H](OC(C)=O)[C@@H](OC(C)=O)[C@@H]1OC(C)=O	> 12.5	–	–
CCCCCCCCNC(=O)CS[C@@H]1O[C@H](COC(C)=O)[C@@H](O[C@@H]2O[C@H](COC(C)=O)[C@H](OC(C)=O)[C@H](OC(C)=O)[C@H]2OC(C)=O)[C@H](OC(C)=O)[C@H]1OC(C)=O	> 12.5	–	–
CCCCCCCCCCCCNC(=O)CS[C@@H]1O[C@H](COC(C)=O)[C@@H](O[C@@H]2O[C@H](COC(C)=O)[C@H](OC(C)=O)[C@H](OC(C)=O)[C@H]2OC(C)=O)[C@H](OC(C)=O)[C@H]1OC(C)=O	> 12.5	–	–
CCCCCCCCCCCCNC(=O)CS(=O)(=O)[C@@H]1O[C@H](COC(C)=O)[C@@H](OC(C)=O)[C@H](OC(C)=O)[C@H]1OC(C)=O	> 12.5	–	–
CC(=O)O[C@@H]1[C@@H](OC(C)=O)[C@H](SCC(N)=O)OC[C@H]1OC(C)=O	12.5 (≈ 35.8 µM)	–	–
CCCCCCCCNC(=O)CS(=O)(=O)[C@@H]1O[C@H](COC(C)=O)[C@@H](O[C@@H]2O[C@H](COC(C)=O)[C@H](OC(C)=O)[C@H](OC(C)=O)[C@H]2OC(C)=O)[C@H](OC(C)=O)[C@H]1OC(C)=O	> 12.5	–	–
CC(=O)OC[C@H]1O[C@@H](S(=O)(=O)CC(=O)NCc2ccccc2)[C@H](OC(C)=O)[C@@H](OC(C)=O)[C@@H]1OC(C)=O	6.25 (≈ 11.5 µM)	Non-toxic	Non-toxic
CC(=O)O[C@@H]1[C@H](OC(C)=O)[C@H](OC(C)=O)CO[C@H]1S(=O)(=O)CC(N)=O	6.25 (≈ 16.4 µM)	Non-toxic	Non-toxic
CCCCCCCCCCCCNC(=O)CS[C@@H]1O[C@H](COC(C)=O)[C@@H](OC(C)=O)[C@H](OC(C)=O)[C@H]1OC(C)=O	> 12.5	–	–
